Assay results taken from ChEMBL document CHEMBL1148030, “Substituted 6-amino-4H-[1,2]dithiolo[4,3-b]pyrrol-5-ones: synthesis, structure-activity relationships, and cytotoxic activity on selected human cancer cell lines” (Bioorg Med Chem, 2007).
The source made the active and inactive calls. The rule behind the calls is not given here.

Legend:
[1] = Cytotoxicity against human LCC6 cells after 48 hrs by MTT assay; assay type: functional, cell-based; conditions: LCC-6, 48 h
SK-MEL-28 [2] = assay: Antitumor activity against VEGF expressing human SK-MEL-28 cells xenografted in mouse assessed as loss of body weight at 5 to 10 mg/kg, ip after 24 days; assay type: functional, organism-based
Method in brief: (§1)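 SK-MEL-28 V+ cells (engineered to overexpress VEGF) of over 95% viability were used to grow primary tumours in mice. These tumours were cut into 1 mm³ explants and implanted subcutaneously. Once tumours were palpable, mice were randomized and dosed intraperitoneally for 24 days: daily at 5 or 10 mg/kg, or every second day at 20 mg/kg. Tumours were measured by caliper every 2–5 days. Body weight and histology were assessed for toxicity.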

[3] = Half life in mouse at 36.8 umol/kg, ip; conditions: in vivo
[4] = Inhibition of tumor growth in human SK-MEL-28V+ cells xenografted in mouse at 20 mg/kg, ip administered every altenative day for 24 days; assay type: functional; conditions: 576 h, route intraperitoneal; method in brief: as §1
[5] = Plasma clearance in mouse at 36.8 umol/kg, ip
NCI-H460 [6] = assay: Cytotoxicity against human H460 cells after 48 hrs by MTT assay; assay type: functional, cell-based; conditions: NCI-H460, 48 h
[7] = Cmax in mouse at 36.8 umol/kg, ip within 30 mins; conditions: in vivo
[8] = AUC (0 to 480 mins) in mouse at 36.8 umol/kg, ip; conditions: plasma
NCI-H460 [9] = assay: Induction of apoptosis in human H460 cells by annexin V apoptosis assay; assay type: functional, cell-based
[10] = Tmax in mouse at 36.8 umol/kg, ip; conditions: in vivo
LCC6 = assay: Induction of apoptosis in human LCC6 cells by annexin V apoptosis assay; assay type: functional, cell-based
Mus musculus = assay: Toxicity in VEGF expressing human SK-MEL-28 cells xenografted in mouse assessed as effect on histological indications at 5 to 10 mg/kg, ip daily for 24 days; conditions: in vivo
Endothelial cell = assay: Induction of apoptosis in human endothelial cells by annexin V apoptosis assay; assay type: functional, cell-based
SK-MEL-28 [11] = assay: Inhibition of tumor growth in VEGF expressing human SK-MEL-28 cells xenografted in mouse at 10 mg/kg, ip administered every altenative day for 24 days; assay type: functional; conditions: SK-MEL-28, ip, 576 h, route intraperitoneal
[12] = Plasma clearance in mouse at 38.2 umol/kg, ip
[13] = Half life in mouse at 38.2 umol/kg, ip; conditions: in vivo
[14] = AUC (0 to 480 mins) in mouse at 38.2 umol/kg, ip; conditions: plasma
[15] = Cmax in mouse at 38.2 umol/kg, ip within 30 mins; conditions: in vivo
[16] = Tmax in mouse at 38.2 umol/kg, ip; conditions: in vivo

Row | Compound | IC50 [1] | IC50 (NCI-H460 [6]) | Activity (NCI-H460 [9]) | Activity (LCC6) | Activity (Endothelial cell) | other results
1 | COc1ccc(-n2c3cssc-3c(NC(=O)c3cc(C(F)(F)F)cc(C(F)(F)F)c3)c2=O)c(OC)c1 | 160 nM | 130 nM | Active | Active | Active | Activity (SK-MEL-28 [2]): Active; half-life [3]: 2.67 h; inhibition in vivo at 20 mg/kg [4]: 58%; clearance [5]: 2.9 mL/min/kg; Cmax [7]: 57 µM; AUC(0-t) at 8 h [8]: 210 µM·h; Tmax [10]: 0.5 h; Activity (Mus musculus): Active
2 | COc1ccc(-n2c3cssc-3c(NC(C)=O)c2=O)cc1 | 220 nM | 53 nM | Active | Active | Active | –
3 | CC(=O)O[C@H]1C(=O)[C@@]2(C)[C@H]([C@H](OC(=O)c3ccccc3)[C@]3(O)C[C@H](OC(=O)[C@H](O)[C@@H](NC(=O)c4ccccc4)c4ccccc4)C(C)=C1C3(C)C)[C@]1(OC(C)=O)CO[C@@H]1C[C@@H]2O [PACLITAXEL] | – | – | – | – | – | inhibition in vivo at 10 mg/kg (SK-MEL-28 [11]): 37%
4 | COc1ccc(-n2c3cssc-3c(NC(=O)C(F)(F)F)c2=O)c(OC)c1 | 60 nM | 170 nM | Active | Active | Active | –
5 | CC(=O)Nc1c2sscc-2n(-c2ccc(C)cc2)c1=O | 220 nM | 44 nM | Active | Active | Active | –
6 | COc1ccc(-n2c3cssc-3c(NC(=O)c3ccco3)c2=O)c(OC)c1 | 28 nM | 50 nM | Active | Active | Active | –
7 | COc1ccc(-n2c3cssc-3c(NC(=O)c3ccc(C(F)(F)F)cc3)c2=O)c(OC)c1 | 85 nM | 7 nM | Active | Active | Active | –
8 | O=C(Nc1c2sscc-2n(Cc2ccccc2)c1=O)c1cc(C(F)(F)F)cc(C(F)(F)F)c1 | 1180 nM | 706 nM | Active | Active | Active | –
9 | CC(C)c1ccc(-n2c3cssc-3c(NC(=O)c3cc(O)c(C(C)C)c(O)c3)c2=O)cc1 | 40 nM | 150 nM | Active | Active | Active | –
10 | CCCCC(C)C(=O)Nc1c2sscc-2[nH]c1=O (stereo not drawn) | 200 nM | 200 nM | Active | Active | Active | –
11 | COc1ccc(C(=O)Nc2c3sscc-3n(-c3ccc(OC)cc3OC)c2=O)c(OC)c1 | 251 nM | 11 nM | Active | Active | Active | –
12 | CC(C)c1c(O)cc(C(=O)Nc2c3sscc-3n(Cc3ccccc3)c2=O)cc1O | 250 nM | 170 nM | Active | Active | Active | –
13 | COc1ccc(-n2c3cssc-3c(NC(C)=O)c2=O)c(OC)c1 | 190 nM | 30 nM | Active | Active | Active | –
14 | COc1ccc(-n2c3cssc-3c(NC(=O)c3cc(F)cc(F)c3)c2=O)c(OC)c1 | 349 nM | 11 nM | Active | Active | Active | –
15 | CC(=O)Nc1c2sscc-2n(Cc2ccccc2)c1=O | – | 900 nM | Active | Active | Active | –
16 | COc1ccc(-n2c3cssc-3c(NC(=O)c3cccs3)c2=O)c(OC)c1 | 210 nM | 8 nM | Active | Active | Active | –
17 | COc1ccc(-n2c3cssc-3c(NC(=O)C(F)(F)F)c2=O)cc1 | 220 nM | 190 nM | Active | Active | Active | –
18 | COc1ccc(-n2c3cssc-3c(NC(=O)c3cc(O)c(C(C)C)c(O)c3)c2=O)c(OC)c1 | 70 nM | 72 nM | Active | Active | Active | clearance [12]: 6.3 mL/min/kg; half-life [13]: 1.57 h; AUC(0-t) at 8 h [14]: 102 µM·h; Cmax [15]: 106 µM; Tmax [16]: 3 min
